The values below come from ChEMBL document CHEMBL1799919, “Design, synthesis, biological evaluation, and structure-activity relationships of substituted phenyl 4-(2-oxoimidazolidin-1-yl)benzenesulfonates as new tubulin inhibitors mimicking combretastatin A-4” (J Med Chem, 2011).

For orientation: IC50 means the concentration at which inhibition is half-maximal.

Test [1] in a line: Antiproliferative activity against mouse P388D1 cells after 48 hrs by sulforhodamine B assay. The format is functional, cell-based. Particulars: P388D1, 48 h. A general note: Sulforhodamine B stains cellular protein and so reports cell mass.
Test [2] deals with CHO-TAX 5-6. The test is described as follows: Antiproliferative activity against paclitaxel-resistant CHO-TAX 5-6 cells after 48 hrs by sulforhodamine B assay. The test is classed as functional, cell-based. Particulars: Cricetulus griseus, CHO-TAX 5-6, 48 h.
Another test has as its system DU-145. Kind of test: Antiproliferative activity against human DU145 cells after 48 hrs by sulforhodamine B assay. The format is functional, cell-based. The note with it: DU-145, 48 h.
In another test the test system is CEM-VLB. The test is described as follows: Resistant ratio of IC50 for multidrug-resistant human CEM-VLB cells to IC50 for human CEM cells. The test is classed as functional. The essentials:
(§1)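 Ratio of the IC50 in the resistant line (CEM-VLB, CHO-TAX 5-6 or CHO-VV 3-2) to the IC50 in its parental line (CEM or CHO).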

A further test relates to HT-1080. Kind of test: Antiproliferative activity against human HT1080 cells after 48 hrs by sulforhodamine B assay. The test is classed as functional, cell-based. Particulars: HT-1080, 48 h.
The test system of the next test is L1210. The test is described as follows: Antiproliferative activity against mouse L1210 cells after 48 hrs by sulforhodamine B assay. The note with it: L1210, 48 h. The format is functional, cell-based.
For the next test, the system named is CHO. Kind of test: Antiproliferative activity against CHO cells after 48 hrs by sulforhodamine B assay. The test is classed as functional, cell-based. The note with it: Cricetulus griseus.
A short description of test [3]: Antiproliferative activity against mouse B16F0 cells after 48 hrs by sulforhodamine B assay. The test is classed as functional, cell-based. Particulars: B16F0, 48 h.
Another test relates to CHO-VV 3-2. The test is described as follows: Antiproliferative activity against colchicine- and vinblastine-resistant CHO-VV 3-2 cells after 48 hrs by sulforhodamine B assay. Particulars: Cricetulus griseus, CHO-VV 3-2, 48 h.
Another test relates to CCRF-CEM. The test is described as follows: Antiproliferative activity against human CEM cells after 48 hrs by sulforhodamine B assay. The format is functional, cell-based.
The test system of the next test is K562. Kind of test: Antiproliferative activity against human K562 cells after 48 hrs by sulforhodamine B assay. The format is functional, cell-based. The note with it: K562, 48 h.
In test [4] the test system is MDA-MB-231. Kind of test: Antiproliferative activity against human MDA-MB-231 cells after 48 hrs by sulforhodamine B assay. The test is classed as functional, cell-based. Particulars: MDA-MB-231, 48 h.
For the next test, the system named is SK-OV-3. Kind of test: Antiproliferative activity against human SKOV3 cells after 48 hrs by sulforhodamine B assay. The test is classed as functional, cell-based. The note with it: SK-OV-3, 48 h.
The subject of test [5] is CHO-TAX 5-6. Kind of test: Resistant ratio of IC50 for paclitaxel-resistant CHO-TAX 5-6 cells to IC50 for CHO cells. The test is classed as functional, Cricetulus griseus. The essentials:
as §1

A short description of test [6]: Antiproliferative activity against multidrug-resistant human CEM/VLB cells after 48 hrs by sulforhodamine B assay. The format is functional.
The test system of test [7] is M21. The test is described as follows: Cell cycle arrest in human M21 cells assessed as accumulation at G0/G1 phase at 5 times IC50 after 24 hrs using propidium iodide staining by flow cytometric analysis (reference value: 61%). The format is functional. In general terms: In flow cytometry, cells or beads pass a laser one at a time.
The test system of another test is HT-29. The test is described as follows: Antiproliferative activity against human HT-29 cells after 48 hrs by sulforhodamine B assay. The test is classed as functional, cell-based. The note with it: HT-29, 48 h.
Test [8] has as its system M21. Kind of test: Cell cycle arrest in human M21 cells assessed as accumulation at S phase at 5 times IC50 after 24 hrs using propidium iodide staining by flow cytometric analysis (reference value: 30%). The test is classed as functional.
Test [9] relates to M21. The test is described as follows: Cell cycle arrest in human M21 cells assessed as accumulation at G2/M phase at 5 times IC50 after 24 hrs using propidium iodide staining by flow cytometric analysis (reference value: 9%). The test is classed as functional.
A further test concerns MCF7. The test is described as follows: Antiproliferative activity against human MCF7 cells after 48 hrs by sulforhodamine B assay. The test is classed as functional, cell-based. The note with it: MCF7, 48 h.
The test system of test [10] is M21. Kind of test: Disruption of cytoskeleton microtubule structure of human M21 cells at 5 times IC50 after 16 hrs by indirect immunofluorescence assay. The format is functional, cell-based. The essentials: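 Fixed in 3.7% formaldehyde, permeabilized with saponin, and stained with anti-β-tubulin (TUB 2.1), Alexa-488 secondary and DAPI. Microtubule structure scored by fluorescence microscopy.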

For test [11], the system named is M21. Kind of test: Antiproliferative activity against human M21 cells after 48 hrs by sulforhodamine B assay. The format is functional, cell-based. Particulars: M21, 48 h.
Test [12] deals with MDA-MB-231. The test is described as follows: Displacement of N,N'-ethylenebis(iodoacetamide) from colchicine-binding site of beta-tubulin in human MDA-MB-231 cells at 1000 times IC50 preincubated for after 2 hrs before N,N'-ethylenebis(iodoacetamide) addition measured after 1.5 hrs by chemiluminescence assay. The format is cell-based. The essentials:
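EBI (100 μM final) added for 1.5 h at 37 °C; controls received 0.5% DMSO. Lysates (20 μg protein) run on 10% SDS-PAGE and blotted with anti-β-tubulin (TUB 2.1). β-tubulin–EBI adduct band detected by ECL.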

Activity calls are given as the source filed them. No cut-off for these calls is given here.

`CC[C@]1(O)C[C@@H]2CN(CCc3c([nH]c4ccccc34)[C@@](C(=O)OC)(c3cc4c(cc3OC)N(C)[C@H]3[C@@](O)(C(=O)OC)[C@H](OC(C)=O)[C@]5(CC)C=CCN6CC[C@]43[C@@H]65)C2)C1` [VINBLASTINE]: the concentration for half-maximal inhibition (IC50) was 1.8 nM in test [1]; 6.9 nM with CHO-TAX 5-6 [2]; 0.063 nM with DU-145; 0.099 nM in the test on HT-1080; 0.16 nM in the test on L1210; 17 nM with CHO. In addition, the IC50 in [3] is 0.099 nM; with CHO-VV 3-2, 66 nM; with CCRF-CEM, 0.38 nM; in the test with K562, 0.36 nM; with MDA-MB-231 [4], 0.12 nM; in the test with SK-OV-3, 0.039 nM. In test [6], this compound came in with a concentration for half-maximal inhibition (IC50) of 600 nM. The “Ratio IC50” value in the test with CEM-VLB is given as 1579; with CHO-TAX 5-6 [5], 0.41.

As for `COc1cc2c(c(OC)c1OC)-c1ccc(OC)c(=O)cc1[C@@H](NC(C)=O)CC2` [COLCHICINE], the IC50 in test [1] came out at 28 nM; in the test with CHO-TAX 5-6 [2] it was 140 nM; with HT-1080, 1.1 nM; in the test with L1210 it was 6.9 nM; in the test with CHO, 220 nM; in test [3] it was 13 nM. Further, the IC50 with CHO-VV 3-2 worked out at 620 nM; with CCRF-CEM, 7.9 nM; with K562, 6.8 nM; in the test on MDA-MB-231 [4] it was 2.9 nM; with SK-OV-3 it was 2.1 nM; in test [6] it was 360 nM.

`CC(=O)O[C@H]1C(=O)[C@@]2(C)[C@H]([C@H](OC(=O)c3ccccc3)[C@]3(O)C[C@H](OC(=O)[C@H](O)[C@@H](NC(=O)c4ccccc4)c4ccccc4)C(C)=C1C3(C)C)[C@]1(OC(C)=O)CO[C@@H]1C[C@@H]2O` [PACLITAXEL]: the half-maximal inhibitory concentration (IC50) in test [1] came out at 35 nM; with CHO-TAX 5-6 [2], 520 nM; with DU-145, 1.3 nM; in the test with HT-1080 it was 0.15 nM; with L1210, 0.4 nM; in the test with CHO, 170 nM. Further, the half-inhibitory concentration (IC50) was determined as 28 nM in test [3]; 140 nM in the test on CHO-VV 3-2; 0.27 nM with CCRF-CEM; 0.71 nM in the test on K562; 2.6 nM in the test on SK-OV-3.

Regarding `O=C1NCCN1c1ccc(S(=O)(=O)Oc2ccc(F)cc2F)cc1`, the Activity came to 2% with M21 [7], 26% with M21 [8] and 72% in the test on M21 [9]. Also, the IC50 in the test with HT-29 was 41 nM; with MCF7 it was 55 nM; in the test with M21 [11] it was 35 nM. Moreover, the result in the test with M21 [10] was Active. The inhibition entry with MDA-MB-231 [12] is “Active”.

Take `CCCc1ccc(OS(=O)(=O)c2ccc(N3CCNC3=O)cc2)cc1`: the Activity in the test on M21 [7] was 1%; in the test with M21 [8] it was 18%; in the test on M21 [9], 81%. Besides, the IC50 in the test on HT-29 came out at 77 nM; with MCF7 it was 110 nM; in the test with M21 [11] it was 59 nM. Besides, the outcome in the test with M21 [10] was Active. In the test with MDA-MB-231 [12], the inhibition result is “Active”.

For `CCCc1cccc(OS(=O)(=O)c2ccc(N3CCNC3=O)cc2)c1`, the Activity came to 2% in the test with M21 [7], 25% with M21 [8] and 73% in the test on M21 [9]. Also, the IC50 was found to be 34 nM in the test with HT-29, 51 nM in the test with MCF7 and 27 nM in the test on M21 [11]. In addition, the result with M21 [10] was Active. In the test with MDA-MB-231 [12], the inhibition result is “Active”.

As to `Cc1ccccc1OS(=O)(=O)c1ccc(N2CCNC2=O)cc1`, the Activity was 11% in the test on M21 [7], 15% in the test with M21 [8] and 74% in the test on M21 [9]. In addition, the figures for the IC50 in the test with HT-29, in the test on MCF7 and with M21 [11] were 33 nM, 30 nM and 26 nM, respectively. For the same compound, the outcome in the test with M21 [10] was Active. The inhibition result in the test on MDA-MB-231 [12] was “Active”.
